For two molecules, Kd and stoichiometry N results are on record in paper PMC5668626 (Biochemistry and Biophysics Reports, 2015).

What is called Kd is the equilibrium constant for the complex coming apart. In general, stoichiometry N refers to a count of units in the complex or per binding partner.

Assay [1] concerns the target T1, PfP2-tetramer (Plasmodium falciparum P2, recombinant) (Plasmodium falciparum, UniProt O00806).
T1 sequence (O00806 1-112): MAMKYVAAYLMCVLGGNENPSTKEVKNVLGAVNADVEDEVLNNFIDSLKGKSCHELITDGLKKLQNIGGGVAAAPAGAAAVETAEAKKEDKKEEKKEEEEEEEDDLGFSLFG
The assay is described as follows: isothermal titration calorimetry. The class given is binding. Put shortly: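 Recombinant PfP2 tetramer (0.075 mM) in the sample cell, with buffer in the reference cell, at pH 7.4 and 25 °C. The hydrophobic dye ligand (15 mM, syringe) was added in 50 injections of 5 μl, each lasting 10 s and spaced 4 min apart, with stirring. Titration heats were fitted to a binding model for K, ΔH, ΔS and n.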

Assay [2] deals with Plasmodium falciparum P2 (recombinant) (Plasmodium falciparum). Description: SEC. (In general: Size exclusion chromatography separates by hydrodynamic size, large species first.)

On to `O=S(=O)(O)c1cccc2cccc(Nc3ccccc3)c12` [ANS], for which, in assay [1], the dissociation constant Kd is 102 µM.

Consider “Plasmodium falciparum P2 (recombinant) (natural protein)”, for which the stoichiometry N in assay [2] worked out at 4.
